Screens: PubChem BioAssay, several laboratories
CR mimetic SO: reduction of superoxide in aged yeast, primary screen, HTS; superoxide response (% of plate mean), % at 10 µM; S. cerevisiae aged cells, superoxide DHE fluorescence; active compounds read low; 330,000 tested, 0.18% active; AID 2690, 2010;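 active means superoxide response under a set limit, about three screen SD below normal, cut at about 65% in these data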;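 further: yeast aged for seven days with compound at 30 °C before DHE staining; 100% = average MFI of all compound-treated wells on the plate with controls excluded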
PHOSPHO1 inh: PubChem AID 1565. inhibition, % at 13.3 µM. recombinant PHOSPHO1, absorbance phosphatase assay. 290,000 tested, 1.1% active. Phosphoethanolamine/phosphocholine phosphatase (Homo sapiens), Q8TCT1; in the data active means inhibition above about 60%
Target sequence (Q8TCT1 whole entry, looked up): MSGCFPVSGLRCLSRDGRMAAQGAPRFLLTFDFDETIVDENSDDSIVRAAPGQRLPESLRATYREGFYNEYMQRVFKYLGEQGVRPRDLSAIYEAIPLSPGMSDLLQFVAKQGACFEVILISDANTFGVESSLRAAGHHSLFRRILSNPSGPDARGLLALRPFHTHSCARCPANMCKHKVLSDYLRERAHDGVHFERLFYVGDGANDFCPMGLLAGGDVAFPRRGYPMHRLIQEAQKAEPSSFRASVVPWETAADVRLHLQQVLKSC
VIM-2 inhibitor: VIM-2 metallo-beta-lactamase inhibitors, primary screen, biochemical, epi-absorbance readout, Pseudomonas aeruginosa enzyme; AID 1527, 2009; 290,000 tested, 0.89% active; inhibition, % at 5.6 µM; purified VIM-2, nitrocefin hydrolysis, epi-absorbance fluorescence;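 active means inhibition above the mean of all tested compounds plus 3 SD, cutoff set per screening run, cut at about 7.5% in these data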;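 further: red hydrolysis product quenches plate fluorescence so inhibitors raise well fluorescence; 0% = enzyme with DMSO and 100% = DMSO without enzyme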
PvdQ inh: P. aeruginosa PvdQ acylase inhibitors, primary screen, biochemical, fluorescence, plate reader and imaging, single point. PvdQ acylase [Pseudomonas aeruginosa LESB58]. purified PvdQ acylase. inhibition, % at 10 µM. 340,000 tested, 0.063% active. AID 488965, 2010; in the data active means inhibition above about 30%, passing the limit was not always enough;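 further: 0% = vehicle neutral wells and 100% = reference inhibitor wells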
IMP-1 inh: IMP-1 metallo-beta-lactamase inhibitors, primary screen, biochemical, epi-absorbance readout, Pseudomonas aeruginosa enzyme | inhibition, % at 5.6 µM | purified IMP-1, nitrocefin hydrolysis, epi-absorbance fluorescence | AID 1556, 2009 | metallo-beta-lactamase IMP-1 (Pseudomonas aeruginosa) | 290,000 tested, 0.45% active;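 active means inhibition above the mean plus 3 SD of all compounds in the same screening run, cut at about 4.5% in these data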;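 further: 0% = IMP-1 with DMSO and 100% = DMSO wells lacking enzyme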
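System – purified recombinant IMP-1 beta-lactamase · Input – IMP-1 dispensed at 0.2 nM · Timing – 15 min preincubation plus 25 min reaction at 25 °C · Signal – Epi-absorbance fluorescence, 480 nm excitation, 530 nm emission · Measure – percent IMP-1 inhibition derived from blank-referenced optical density · Controls – Enzyme-plus-DMSO low control, enzyme-free DMSO high control · Replication – singlicate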
An asterisk follows results filed as active. The list is not random: actives were taken first. Their share in the collection is about 2.2%.

`Cn1c(C(=O)OCC(=O)NCc2ccc(F)cc2)cc2occc21` gave CR mimetic SO 102.8 and PvdQ inh -2.4.
COc1cc(CNc2nnnn2C)cc(OC)c1OC was read as CR mimetic SO 106.3, PHOSPHO1 inh 14.9, VIM-2 inhibitor -1.9, PvdQ inh -7.6 and IMP-1 inh -2.2.
CCOc1cc(C(N)=O)cc(Br)c1OC was read as CR mimetic SO 97.0, PHOSPHO1 inh -3.3, VIM-2 inhibitor 1.8, PvdQ inh -6.4 and IMP-1 inh 4.6*.
Cc1cc(-c2n[nH]c(=S)n2Cc2ccccc2)cs1 was read as CR mimetic SO 93.0, PHOSPHO1 inh -5.0, VIM-2 inhibitor 7.9*, PvdQ inh -2.6 and IMP-1 inh -0.2.
`Cc1sc(-n2c(C)cc(/C=C3\SC(=S)NC3=O)c2C)c(C#N)c1C` gave CR mimetic SO 91.0, PHOSPHO1 inh 13.5, VIM-2 inhibitor -4.2, PvdQ inh 11.3 and IMP-1 inh -2.9.
Screening COc1ccc(-c2cc(C(=O)Nc3cc(Cl)ccc3O)no2)cc1 returned CR mimetic SO 86.8, PHOSPHO1 inh 37.3, VIM-2 inhibitor -4.7, PvdQ inh -5.4 and IMP-1 inh 24.9*.
Screening CC(C)NC(=O)c1ccc2c(=O)n(C3CCCC3)c(=S)[nH]c2c1 returned CR mimetic SO 109.9, PHOSPHO1 inh 15.9, VIM-2 inhibitor -2.8, PvdQ inh -1.6 and IMP-1 inh -2.5.
For CCCOc1ccc(N2C(=O)CC(N(CCc3ccc(OC)cc3)C(=O)/C=C/C(=O)O)C2=O)cc1 (stereo not drawn) the results were CR mimetic SO 92.0, PHOSPHO1 inh 36.8, VIM-2 inhibitor 1.4, PvdQ inh 2.0 and IMP-1 inh 0.6.
`Cc1ccccc1-c1cc(=O)c2ccccc2o1` gave CR mimetic SO 107.9 and PvdQ inh -8.1.
N#C/C(=C/c1ccccc1)C(=O)NCc1ccccc1 was read as CR mimetic SO 87.7, PHOSPHO1 inh 64.3*, VIM-2 inhibitor -2.8, PvdQ inh 7.8 and IMP-1 inh -1.1.
O=[N+]([O-])c1cc2c(cc1/C=N/n1c(-c3ccccn3)n[nH]c1=S)OCO2 was read as CR mimetic SO 89.9, PHOSPHO1 inh 73.5*, VIM-2 inhibitor 1.6, PvdQ inh -0.7 and IMP-1 inh -5.6.
Screening O=C(OC(C(=O)O)C(OC(=O)c1ccccc1)C(=O)NCc1ccccc1)c1ccccc1 (stereo not drawn) returned CR mimetic SO 116.1, PHOSPHO1 inh -0.1, VIM-2 inhibitor 1.0, PvdQ inh -2.0 and IMP-1 inh 6.4*.
For O=C(c1ccc(Cl)c(S(=O)(=O)NCc2cccnc2)c1)N1CCCC1 the results were CR mimetic SO 100.5 and PvdQ inh -7.8.
O=C(Cc1ccccc1)NCCSCc1ccco1 was read as CR mimetic SO 98.5, PHOSPHO1 inh 49.5, VIM-2 inhibitor -0.8, PvdQ inh -12.0 and IMP-1 inh -2.4.
Screening CC1(C)Cc2c(C#N)c(N)sc(=S)c2CS1 returned CR mimetic SO 101.7, PHOSPHO1 inh 101.1*, VIM-2 inhibitor 0.6, PvdQ inh -11.8 and IMP-1 inh 6.4*.
Screening Cn1cccc1C(C#N)c1cccc(F)c1C#N (stereo not drawn) returned CR mimetic SO 91.0, PHOSPHO1 inh 4.0, VIM-2 inhibitor -1.8, PvdQ inh 60.5* and IMP-1 inh -1.5.
O=C(COc1ccccc1)Nc1cccc(-c2nc3cc4ccccc4cc3[nH]2)c1 was read as CR mimetic SO 130.4, PHOSPHO1 inh 41.9, VIM-2 inhibitor -0.3, PvdQ inh -3.1 and IMP-1 inh 0.0.
For CCn1c(=O)c2cc(C(=O)NCCC(C)C)sc2c2ccccc21 the results were CR mimetic SO 107.0, PHOSPHO1 inh 37.3, VIM-2 inhibitor 5.5, PvdQ inh -1.4 and IMP-1 inh -2.3.
Screening Cc1cc(C)nc(-n2nc(C)cc2NC(=O)CN2CCC(C)CC2)n1 returned CR mimetic SO 102.9, PHOSPHO1 inh -4.2, VIM-2 inhibitor 9.0*, PvdQ inh 4.3 and IMP-1 inh -1.2.
For COC(=O)CN1C(=O)C2(OCCCO2)c2cc(Br)ccc21 the results were CR mimetic SO 84.8, PHOSPHO1 inh 3.6, VIM-2 inhibitor 0.8, PvdQ inh -8.3 and IMP-1 inh -5.1.
`COC(=O)C1=NN(c2ccc(C)cc2)C2(S1)SC(C(C)=O)=C(C)N2c1ccccc1` (stereo not drawn) gave CR mimetic SO 84.7, PHOSPHO1 inh 63.7*, VIM-2 inhibitor -0.5, PvdQ inh 4.5 and IMP-1 inh -4.3.
Screening Cc1ccc2[nH]c(C(=O)N3CCN(C(c4ccccc4)c4ccccc4)CC3)cc2c1 returned CR mimetic SO 95.5, PHOSPHO1 inh 31.6, VIM-2 inhibitor 1.9, PvdQ inh -13.5 and IMP-1 inh 2.6.
Screening N#CC1=C(S)N(c2ccccc2)C(c2ccc(-c3ccc(Cl)c(Cl)c3)o2)NC1=O (stereo not drawn) returned CR mimetic SO 100.5, PHOSPHO1 inh 25.1, VIM-2 inhibitor -1.9, PvdQ inh 1.0 and IMP-1 inh 5.2*.
Screening Cc1ccc(-c2nn(CC(=O)O)c(=O)c3ccccc23)cc1 returned CR mimetic SO 101.2, PHOSPHO1 inh 29.1, VIM-2 inhibitor -1.7, PvdQ inh -5.4 and IMP-1 inh 1.4.
`Cc1cccc2cc(C#N)c(NCCCn3ccnc3)nc12` gave CR mimetic SO 93.9, PHOSPHO1 inh 53.2, VIM-2 inhibitor 0.8, PvdQ inh -6.8 and IMP-1 inh -0.5.
Screening O=c1cc(-c2ccccc2)nc2cc(-c3ccco3)[nH]n12 returned CR mimetic SO 63.0*, PHOSPHO1 inh 33.4, VIM-2 inhibitor -1.8, PvdQ inh -2.7 and IMP-1 inh -0.3.
For Cc1ccc(C(C)(C)NC(=O)C2CCC(=O)N(CC3CCCCC3)C2)cc1 (stereo not drawn) the results were CR mimetic SO 102.6, PHOSPHO1 inh 19.9, VIM-2 inhibitor -1.8, PvdQ inh -7.6 and IMP-1 inh -4.0.
CC(C)c1nc(SCC(=O)Nc2ccc(N(C)C)cc2)c2ccccc2n1 was read as CR mimetic SO 92.4, PHOSPHO1 inh 10.5, VIM-2 inhibitor -3.9, PvdQ inh -4.7 and IMP-1 inh 5.2*.
`COc1cccc(CN(C(=O)Cc2c[nH]c3ccccc23)C(C(=O)NC2CCCCC2)c2ccc(C)o2)c1` (stereo not drawn) gave CR mimetic SO 88.0, PHOSPHO1 inh 1.1, VIM-2 inhibitor -2.4, PvdQ inh 10.4 and IMP-1 inh 22.3*.
`CSCC[C@H](NC(=O)c1ccc(Cl)c(S(=O)(=O)N2CCCC2)c1)c1nc2ccccc2[nH]1` gave CR mimetic SO 104.4, PHOSPHO1 inh 97.7*, VIM-2 inhibitor -0.8, PvdQ inh 6.5 and IMP-1 inh 1.9.
COc1ccccc1NS(=O)(=O)c1ccc(C(=O)N2CCN(c3ccccn3)CC2)cc1 was read as CR mimetic SO 99.9 and PvdQ inh -3.6.
